Activity calls are given as the source filed them. No cut-off for these calls is given here.
Experiments:
[1] = Binding affinity to fluorophore labeled FAM-ACATCT-dabcyl (unknown origin) assessed as change in melting temperature at 100 uM by fluorescence assay
In short: (§1)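 Duplexes made from fluorescently labeled oligonucleotides, each carrying the site of interest at its center. Melting run at 0.25 μM duplex DNA in 10 mM sodium phosphate pH 7.4 with 100 mM NaCl. Relative fluorescence was followed against temperature and normalized to the same initial value. First derivatives of the melting profiles were used to read transitions.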

[2] = Binding affinity to TATATA HexB DNA (unknown origin) by DNase 1 footprinting assay
In short: (§2)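 Radiolabeled MS2, HexA or HexB DNA fragments incubated with ligand at 14 concentrations (500, 400, 300, 200, 100, 80, 60, 40, 20, 10, 5, 1, 0.5, 0.1 μM), then digested with DNase I. Products resolved on gels alongside GA purine markers and solvent-only DNA controls. C50 is the ligand concentration that reduced footprint band intensity by 50%.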

[3] = Binding affinity to fluorophore labeled FAM-AATATT-dabcyl (unknown origin) assessed as change in melting temperature at 100 uM by fluorescence assay; in short: as §1
[4] = Binding affinity to 3'-end [alpha32P]dATP labeled tyrT plasmid DNA (unknown origin) assessed as change in band shift at 10 to 50 uM
In short: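 tyrT DNA fragment incubated with ligand; a control lane received the solvent conditions alone. Samples were run on a native gel, and binding was scored as DNA bands that migrated more slowly than the control.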

[5] = Binding affinity to fluorophore labeled FAM-GTGCAC-dabcyl (unknown origin) assessed as change in melting temperature at 100 uM by fluorescence assay; in short: as §1
[6] = Binding affinity to fluorophore labeled FAM-CACGTG-dabcyl (unknown origin) assessed as change in melting temperature at 100 uM by fluorescence assay; in short: as §1
[7] = Binding affinity to GACGTA MS2 DNA (unknown origin) by DNase 1 footprinting assay; in short: as §2
[8] = Binding affinity to CGTACG HexB DNA (unknown origin) by DNase 1 footprinting assay; in short: as §2
[9] = Binding affinity to CTCGAG HexB DNA (unknown origin) by DNase 1 footprinting assay; in short: as §2
[10] = Binding affinity to CGCGAT HexB DNA (unknown origin) by DNase 1 footprinting assay; in short: as §2
[11] = Binding affinity to GGATAG MS2 DNA (unknown origin) by DNase 1 footprinting assay; in short: as §2
[12] = Binding affinity to ATGGAT MS2 DNA (unknown origin) by DNase 1 footprinting assay; in short: as §2
[13] = Binding affinity to fluorophore labeled FAM-ACATGT-dabcyl (unknown origin) assessed as change in melting temperature at 100 uM by fluorescence assay; in short: as §1
[14] = Binding affinity to ACGACT MS2 DNA (unknown origin) by DNase 1 footprinting assay; in short: as §2
DNA = assay: Binding affinity to [alpha-32P]dATP labeled HexA DNA (unknown origin) at 0.1 to 500 uM by DNase 1 footprinting assay
[15] = Binding affinity to [alpha-32P]dATP labeled MS2 DNA (unknown origin) at 0.1 to 500 uM by DNase 1 footprinting assay
In short: (§3)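 Each radiolabeled fragment (MS2, HexA or HexB) incubated with ligand at 14 concentrations from 500 down to 0.1 μM, then cleaved with DNase I. Gel tracks compared with GA purine markers and solvent-only DNA to find regions of attenuated cleavage as footprints.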

[16] = Binding affinity to [alpha-32P]dATP labeled HexB DNA (unknown origin) at 0.1 to 500 uM by DNase 1 footprinting assay; in short: as §3

Row | Activity [4] | Activity (DNA) | Activity [15] | Activity [16] | SMILES | ΔTm [1] | C50 [2] | ΔTm [3] | ΔTm [5] | ΔTm [6] | C50 [7] | C50 [8] | C50 [9] | C50 [10] | C50 [11] | C50 [12] | ΔTm [13] | C50 [14]
1 | Active | Active | Active | Active | CS[C@H]1SC[C@H]2C(=O)N(C)[C@@H](C(C)C)C(=O)OC[C@@H](NC(=O)c3cnc4ccccc4n3)C(=O)N[C@@H](C)C(=O)N(C)[C@@H]1C(=O)N(C)[C@@H](C(C)C)C(=O)OC[C@@H](NC(=O)c1cnc3ccccc3n1)C(=O)N[C@@H](C)C(=O)N2C | – | – | – | – | – | – | – | – | – | – | – | – | –
2 | inactive | – | – | – | COCCOCCOCC(=O)NC[C@H]1C(=O)N(C)C[C@@H](NC(=O)c2nc3ccccc3cc2O)C(=O)NCC(=O)N(C)[C@H]2CSSC[C@@H](C(=O)N1C)N(C)C(=O)CNC(=O)[C@H](NC(=O)c1nc3ccccc3cc1O)CN(C)C(=O)[C@H](CNC(=O)COCCOCCOC)N(C)C2=O | – | – | – | – | – | – | – | – | – | – | – | – | –

Row | SMILES | Activity [4] | Activity (DNA) | Activity [15] | Activity [16] | ΔTm [1] | C50 [2] | ΔTm [3] | ΔTm [5] | ΔTm [6] | C50 [7] | C50 [8] | C50 [9] | C50 [10] | C50 [11] | C50 [12] | ΔTm [13] | C50 [14]
3 | CSC[C@H]1C(=O)N(C)C[C@@H](NC(=O)c2nc3ccccc3cc2O)C(=O)NCC(=O)N(C)[C@H]2CSSC[C@@H](C(=O)N1C)N(C)C(=O)CNC(=O)[C@H](NC(=O)c1nc3ccccc3cc1O)CN(C)C(=O)[C@H](CSC)N(C)C2=O | Active | – | – | – | 2.2 °C | 28 µM | 1.4 °C | 0.7 °C | 7.6 °C | 95 µM | 13 µM | 17 µM | 22 µM | 131 µM | 110 µM | 4.5 °C | 102 µM

From ChEMBL document CHEMBL3108767, “Thioester Bonds of Thiocoraline Can Be Replaced with NMe-Amide Bridges without Affecting Its DNA-Binding Properties” (ACS Med Chem Lett, 2014)
